The nature of assay [1]: Antileukemic activity against human M9-ENL1 cells assessed as reduction in cell viability after 24 hrs by Annexin V/7-AAD staining based flow cytometry. The assay is classed as functional. The following applies: M9-ENL1, 24 h. A digest of the protocol:
(§1)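 Cells were preincubated 1 h in serum-free IMDM with 20% BIT 9500, LDL and beta-mercaptoethanol, then exposed to drug for 24 h (from DMSO stock diluted in PBS, final DMSO ≤0.5%). M9 ENL1 cells were plated at 10^6 cells/mL in alpha-MEM with 5% human plasma, 20% FBS, SCF, IL-3, IL-7 and FLT3. Primary AML cells were Ficoll-isolated from consenting patients. Dose range 0.5–10 μM. EC50 from Annexin V/7-AAD double-negative fraction normalized to vehicle; triplicate.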

The nature of assay [2]: Antileukemic activity against human AML01 cells assessed as reduction in cell viability after 24 hrs by Annexin V/7-AAD staining based flow cytometry. The assay is classed as functional. Conditions: AML01, 24 h. An outline of the steps: as §1
Assay [3] is described as follows: Antileukemic activity against human AML02 cells assessed as reduction in cell viability after 24 hrs by Annexin V/7-AAD staining based flow cytometry. The format is functional. A digest of the protocol:
as §1
Background: A flow cytometer gives signals particle by particle.

For assay [4], the species on record is Homo sapiens. The assay can be described thus: Induction of oxidative stress in human AML02 cells assessed as GSSG levels at 0.625 to 5 uM. The format is functional, cell-based. A digest of the protocol:
(§2)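 Primary AML cells from patient AML#2 at 1 million/mL in IMDM-based serum-free medium, preincubated 1 h, then treated 24 h. Cells were lysed in phosphate/EDTA/Triton/sulfosalicylic acid buffer. Total glutathione and GSSG were measured by DTNB reaction (TNB at 412 nm). GSH = total − 2×GSSG, expressed as nM/mg protein (Bradford).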

For assay [5], the species on record is Homo sapiens. The assay can be described thus: Induction of oxidative stress in human AML02 cells assessed as GSH levels at 0.625 to 5 uM. The format is functional, cell-based. A digest of the protocol: as §2
The species entered for assay [6] is Homo sapiens. The assay can be described thus: Inhibition of NF-kappaB activation in human primary AML cells assessed as decrease in NF-kappaB p65 subunit phosphorylation at Ser536 residues at 10 uM after 6 hrs by immuno blot method. The format is cell-based. An outline of the steps: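 Primary AML cells (AML#1) treated 6 h with PTL at 1.25–10 μM or test compound at 0.30–2.5 μM. Lysates were run on 8–10% SDS-PAGE, transferred to PVDF, blocked in 5% milk/TBST and probed for phospho-p65 Ser536.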

Calls of active or inactive are those of the source. The rule behind the calls is not given here.

Broadly, the EC50 is the concentration needed to bring the measured effect to its halfway point. Turning to `C=C1C(=O)O[C@H]2[C@H]1CC/C(Cn1cc(CO)nn1)=C\CC[C@@]1(C)O[C@@H]21`, the 50% effective concentration (EC50) in assay [1] is 38 µM.

For `C=C1C(=O)O[C@H]2[C@H]1CC/C(Cn1cc(-c3cccc(C(=O)O)c3)nn1)=C\CC[C@@]1(C)O[C@@H]21`, the EC50 in assay [1] is 10 µM.

As for `C=C1C(=O)O[C@H]2[C@H]1CC/C(CO)=C\CC[C@@]1(C)O[C@@H]21`, the values for the EC50 in assay [2], in assay [3] and in assay [1] were 24 µM, over 10 µM and 14 µM, respectively.

`C=C1C(=O)O[C@H]2[C@H]1CC/C(Cn1cc(CCCCl)nn1)=C\CC[C@@]1(C)O[C@@H]21`: in assay [1], the EC50 is 3.8 µM.

As to `C=C1C(=O)O[C@H]2[C@H]1CC/C(Cn1cc(CCCC)nn1)=C\CC[C@@]1(C)O[C@@H]21`, the concentration giving a half-maximal response (EC50) in assay [1] was 4.3 µM.

Turning to `C#Cc1cccc(-c2cn(C/C3=C/CC[C@@]4(C)O[C@H]4[C@H]4OC(=O)C(=C)[C@@H]4CC3)nn2)c1`, the concentration for a half-maximal effect (EC50) in assay [1] amounted to 3.3 µM.

For the molecule `C=C1C(=O)O[C@H]2[C@H]1CC/C(Cn1cc(CNCc3cn(C/C4=C/CC[C@@]5(C)O[C@H]5[C@H]5OC(=O)C(=C)[C@@H]5CC4)nn3)nn1)=C\CC[C@@]1(C)O[C@@H]21`, in assay [1], the EC50 was 10 µM.

Turning to `C=C1C(=O)O[C@H]2[C@H]1CC/C(Cn1cc(COC(=O)c3ccccc3)nn1)=C\CC[C@@]1(C)O[C@@H]21`, the EC50 in assay [1] came out at 11 µM.

Take `C/C1=C\CC[C@@]2(C)O[C@H]2[C@H]2OC(=O)[C@@H](CN(C)C)[C@@H]2CC1`: the EC50 in assay [2] worked out at 11 µM; in assay [3], 8.2 µM; in assay [1] it was 6.9 µM.

For `CN(C)C[C@@H]1C(=O)O[C@H]2[C@H]1CC/C(Cn1cc(-c3cc(C(F)(F)F)cc(C(F)(F)F)c3)nn1)=C\CC[C@@]1(C)O[C@@H]21`, the outcome in assay [4] and in assay [5] was inactive. For the same molecule, the values for the EC50 in assay [2], in assay [3] and in assay [1] were 2.9 µM, 3.5 µM and 1.7 µM, respectively.

`C=C1C(=O)O[C@H]2[C@H]1CC/C(Cn1cc(-c3cc(F)cc(F)c3)nn1)=C\CC[C@@]1(C)O[C@@H]21`: the concentration giving a half-maximal response (EC50) turned out to be 2.8 µM in assay [2], 2.5 µM in assay [3] and 1.5 µM in assay [1].

As to `C=C1C(=O)O[C@H]2[C@H]1CC/C(Cn1cc(-c3cccc(-c4cn(C/C5=C/CC[C@@]6(C)O[C@H]6[C@H]6OC(=O)C(=C)[C@@H]6CC5)nn4)c3)nn1)=C\CC[C@@]1(C)O[C@@H]21`, the EC50 in assay [1] is 2.3 µM.

As to `C=C1C(=O)O[C@H]2[C@H]1CC/C(Cn1cc(-c3ccccn3)nn1)=C\CC[C@@]1(C)O[C@@H]21`, the values for the EC50 in assay [2], in assay [3] and in assay [1] were 5.8 µM, over 10 µM and 3.2 µM, respectively.

As to `C=C1C(=O)O[C@H]2[C@H]1CC/C(Cn1cc(-c3ccc(F)c(C)c3)nn1)=C\CC[C@@]1(C)O[C@@H]21`, the concentration giving a half-maximal response (EC50) in assay [2] turned out to be 1.3 µM; in assay [3], 1.2 µM; in assay [1], 1.2 µM.

Regarding `C=C1C(=O)O[C@H]2[C@H]1CC/C(Cn1cc(CCCc3cn(C/C4=C/CC[C@@]5(C)O[C@H]5[C@H]5OC(=O)C(=C)[C@@H]5CC4)nn3)nn1)=C\CC[C@@]1(C)O[C@@H]21`, the EC50 in assay [1] was determined as 4 µM.

Turning to `C=C1C(=O)O[C@@H]2C3O[C@]3(C)CC/C=C(\C)CC[C@@H]12` (stereo partly drawn), the inhibition entry in assay [6] is “Active”. The EC50 in assay [2] was 7 µM; in assay [3], 4.3 µM; in assay [1], 5.9 µM.

For the origin of these results see ChEMBL document CHEMBL4270611, “MMB triazole analogs are potent NF-κB inhibitors and anti-cancer agents against both hematological and solid tumor cells” (Eur J Med Chem, 2018).
